The text below walks through data of ChEMBL document CHEMBL3272287, “Synthesis and biological activity of new 2-substituted analogs of fluphenazine” (1976).

Common to all, as to type: functional
Assay [1] concerns Rattus norvegicus. The assay can be described thus: Cataleptogenic potency in im dosed albino rat assessed as reversal of imposed position administered 4 doses at quarter log intervals measured 60 to 180 mins post dose. The method in brief:
(§1)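 Male albino rats (about 180 g average), groups of six, each given a single intramuscular injection into the gastrocnemius, about 0.1 ml/kg. Saline-injected controls. One observer scored forepaw-elevation catalepsy. CD50 was the dose giving 50% of the maximum catalepsy score (9 of 18 points), estimated by probit analysis. Doses were expressed as free base. Relative potency was calculated against fluphenazine as 1.0.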

Assay [2] deals with Rattus norvegicus. The assay can be described thus: Cataleptogenic potency in im dosed albino rat assessed as reversal of imposed position administered 4 doses at quarter log intervals measured 60 to 180 mins post dose relative to fluphenazine. The method in brief: as §1
Assay [3] relates to Mus musculus. The assay can be described thus: Cataleptogenic potency in iv dosed albino mouse assessed as reversal of imposed position administered 4 doses at quarter log intervals measured 60 to 180 mins post dose. The method in brief:
(§2)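 Male albino mice (20–25 g), six per dose, given intravenous aqueous solutions (PEG 200 for one analog). Distilled water served as the negative control. About four doses were spaced at quarter-log intervals, chosen from a preliminary gross observation screen. At 60, 120 and 180 min, mice were placed with forepaws elevated 5 cm and each forepaw was scored, maximum 3. Three observers scored the mice. CD50 came from probit analysis, with doses as free base. Relative potency was calculated against fluphenazine as 1.0.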

The subject of assay [4] is Mus musculus. As to the kind of experiment: Cataleptogenic potency in iv dosed albino mouse assessed as reversal of imposed position administered 4 doses at quarter log intervals measured 60 to 180 mins post dose relative to fluphenazine. In short, it runs like this: as §2

SMILES strings stand for the structures. Where only a bound is given, the exact number is not on record here.

For `N#Cc1ccc2c(c1)N(CCCN1CCN(CCO)CC1)c1ccccc1S2`, the ED50 was determined as 0.61 µmol/kg in the assay on Rattus norvegicus [1] and 0.41 µmol/kg in the assay on Mus musculus [3]. In addition, the results for the Ratio in the assay with Rattus norvegicus [2] and with Mus musculus [4] were 0.65 and 0.7, respectively.

As to `O=[N+]([O-])c1ccc2c(c1)N(CCCN1CCN(CCO)CC1)c1ccccc1S2`, the ED50 was 0.17 µmol/kg in the assay with Rattus norvegicus [1] and 2.2 µmol/kg with Mus musculus [3]. Further, the Ratio was determined as 3.2 in the assay on Rattus norvegicus [2] and 0.92 with Mus musculus [4].

In the case of `O=[N+]([O-])/C=C/c1ccc2c(c1)N(CCCN1CCN(CCO)CC1)c1ccccc1S2`, the ED50 with Mus musculus [3] was more than 57 µmol/kg. Moreover, the Ratio in the assay with Mus musculus [4] was less than 0.011.

Regarding `OCCN1CCN(CCCN2c3ccccc3Sc3ccc(C(F)(F)F)cc32)CC1` [FLUPHENAZINE], the ED50 in the assay on Rattus norvegicus [1] is 0.39 µmol/kg; in the assay on Mus musculus [3] it was 0.29 µmol/kg.

Turning to `N#CC(C#N)=Cc1ccc2c(c1)N(CCCN1CCN(CCO)CC1)c1ccccc1S2`, the ED50 in the assay on Mus musculus [3] was 28 µmol/kg. In the assay with Mus musculus [4], the Ratio worked out at 0.078.
